Published values pooled from the literature.
Lines come from different studies, so protocols differ. pIC50: −log10 of the molar value.

`C(=C\c1c[nH]c2ccccc12)/c1cc(/C=C/c2cccs2)[nH]n1` has a pIC50 of 6.05 (CHO-K1; cell growth or viability; MTT; 72 h).
For `O=[N+]([O-])c1ccc(-c2nc3cnccn3c2NC2CCCCC2)cc1`, the pIC50 was 4.19 (Vero; cell growth or viability; MTT; 48 h).
With `O=C(O)Cc1ccccc1Nc1c(Cl)cccc1Cl` the pIC50 was 4.26 (RAW264.7; NO release; inhibitor; LPS-stimulated).
For `CC(C)C[C@H](NC(=O)[C@H](Cc1ccccc1)NC(=O)c1cnccn1)B(O)O`, the pIC50 was 7.89 (NCI-H1437; cell growth or viability; ATP luminescence).
`O=C(Nc1nnc(-c2cc3ccccc3[nH]2)s1)c1cc2c([nH]c3ccccc32)c(-c2ccc(Cl)cc2)n1` gave a pIC50 of 5.03 (HL-60; cell growth or viability; MTT; 72 h).
The pIC50 of `O=C(/C=C(O)/C=C/c1cccs1)/C=C/c1c[nH]c2ccccc12` is reported as 5.23 (CHO-K1; cell growth or viability; MTT; 72 h).
The pIC50 of `O=C(/C=C(O)/C=C/c1c[nH]c2ccccc12)/C=C/c1c[nH]c2ccccc12` is reported as 5.10 (CHO-K1; cell growth or viability; MTT; 72 h).
For `COc1ccccc1/C=C/CNCC(O)COc1ccccc1` (stereo not shown), the pIC50 was 4.48 (NCI-H1299; cell growth or viability; CCK-8; 72 h).
`Cc1ncn2c(=O)n(C)nnc12` has a pIC50 of 5.22 (D54; cell growth or viability; resazurin; 7 days).
`C=CCn1c(-c2ccc(OC)c(OC)c2)nc2ccccc21` gave a pIC50 of 4.30 (human Rhabdomyosarcoma cell; cell growth or viability; MTT).
For `O=C(/C=C(/C=C/c1cccnc1)NCCO)/C=C/c1cccnc1`, the pIC50 was less than 4.12 (CHO-K1; cell growth or viability; SRB; 72 h).
`COc1cc(Nc2nccc(-c3cnn4nc(OC)ccc34)n2)cc(C(F)(F)F)c1` gave a pIC50 of 6.43 (SNU-840; cell growth or viability; ATP luminescence).
With `Cc1ccc2nc(-c3cccnc3)[nH]c2c1` the pIC50 was 4.08 (human Rhabdomyosarcoma cell; cell growth or viability; MTT; 48 h).
For `Nc1ccccc1-c1nc2ccccn2c1N`, the pIC50 was 4.13 (Vero; cell growth or viability; MTT; 48 h).
With `COc1cc(/C=C/C(=O)/C=C(O)/C=C/c2ccncc2)ccc1O` the pIC50 was 4.88 (CHO-K1; cell growth or viability; MTT; 72 h).
The pIC50 of `Cc1cc(Nc2ncc(Cl)c(Nc3ccccc3S(=O)(=O)C(C)C)n2)c(OC(C)C)cc1C1CCNCC1` is reported as 6.19 (Rh30; cell growth or viability; 72 h).
`O=C(/C=C(O)/C=C/c1ccc[nH]1)/C=C/c1ccc[nH]1` has a pIC50 of 5.16 (CHO-K1; cell growth or viability; MTT; 72 h).
`NS(=O)(=O)OC[C@@H]1C[C@@H](n2ccc3c(N[C@H]4CCc5ccccc54)ncnc32)C[C@@H]1O` has a pIC50 of 6.05 (NCI-H1299; cell growth or viability; CCK-8; 72 h).
`Cn1nnc2c(C(=O)N3CCCC3)ncn2c1=O` gave a pIC50 of 4.92 (D54; cell growth or viability; resazurin; 7 days).
`CCn1c(-c2nnc(NC(=O)c3cc4c([nH]c5ccccc54)c(-c4ccc(C)cc4)n3)s2)cc2ccccc21` gave a pIC50 of 4.40 (HL-60; cell growth or viability; MTT; 72 h).
With `NNc1nc(NCc2ccccc2)nc(Nc2ccc(Br)cc2)n1` the pIC50 was less than 4.52 (SK-BR-3; cell growth or viability; SRB; 72 h).
`COc1cc(/C=C/C(=O)/C=C(O)/C=C/c2c[nH]c3ccccc23)ccc1O` gave a pIC50 of 4.63 (CHO-K1; cell growth or viability; SRB; 72 h).
For `COc1cc(C(=O)c2csc(-c3ccccc3)n2)cc(OC)c1OC`, the pIC50 was 7.72 (B16-F1; cell growth or viability; SRB).
The pIC50 of `c1ccc2[nH]c(-c3ccc4c(c3)OCO4)nc2c1` is reported as less than 4.00 (human Rhabdomyosarcoma cell; cell growth or viability; MTT; 48 h).
For `COc1ccccc1/C=C/CNCC(O)COc1ccc2ccccc2c1` (stereo not shown), the pIC50 was 4.79 (NCI-H1299; cell growth or viability; CCK-8; 72 h).
`O=C(/C=C(/C=C/c1cccnc1)NC1CCCCC1)/C=C/c1cccnc1` gave a pIC50 of 4.77 (CHO-K1; cell growth or viability; MTT; 72 h).
`Nc1ccccc1-c1nc2cnccn2c1NC1CCCCC1` has a pIC50 of 4.12 (Vero; cell growth or viability; MTT; 48 h).
`Brc1ccc(Nc2nc(NCc3ccccc3)nc(NCc3ccccc3)n2)cc1` has a pIC50 of 4.69 (SK-BR-3; cell growth or viability; SRB; 72 h).
`COc1cc(/C=C/C(=O)/C=C(O)/C=C/c2cccnc2)ccc1O` gave a pIC50 of 4.44 (CHO-K1; cell growth or viability; SRB; 72 h).
With `COc1cc(N2CCC(N3CCN(C)CC3)CC2)ccc1Nc1ncc(Cl)c(Nc2ccccc2S(=O)(=O)C(C)C)n1` the pIC50 was 6.52 (Rh30; cell growth or viability; 72 h).
For `COc1cc(/C=C/c2cc(/C=C/c3cccc4cnccc34)[nH]n2)ccc1O`, the pIC50 was 5.10 (CHO-K1; cell growth or viability; SRB; 72 h).
For `COCCCNC(=C\C(=O)/C=C/c1cccnc1)/C=C/c1cccnc1`, the pIC50 was 4.62 (CHO-K1; cell growth or viability; SRB; 72 h).
With `COc1ccccc1/C=C/CNCC(O)COc1ccc2c(c1)[nH]c1ccccc12` (stereo not shown) the pIC50 was 5.41 (NCI-H1299; cell growth or viability; CCK-8; 72 h).
`O=C(/C=C(O)/C=C/c1cccnc1)/C=C/c1cccnc1` gave a pIC50 of 4.98 (CHO-K1; cell growth or viability; SRB; 72 h).
`COc1cc(/C=C/c2cc(/C=C/c3ccncc3)[nH]n2)ccc1O` has a pIC50 of 4.38 (CHO-K1; cell growth or viability; SRB; 72 h).
With `Cc1ccc2nc(-c3ccccc3O)[nH]c2c1` the pIC50 was 5.17 (human Rhabdomyosarcoma cell; cell growth or viability; MTT; 48 h).
For `COc1ccccc1OCCNC(=O)COc1cccc2[nH]c3ccccc3c12`, the pIC50 was less than 4.00 (NCI-H1299; cell growth or viability; CCK-8; 72 h).
`Cc1ccc2nc(-c3ccc([N+](=O)[O-])cc3)n(Cc3ccccc3Cl)c2c1` has a pIC50 of 4.75 (human Rhabdomyosarcoma cell; cell growth or viability; MTT).
`CC(C)CNC(=C\C(=O)/C=C/c1cccnc1)/C=C/c1cccnc1` gave a pIC50 of 4.75 (CHO-K1; cell growth or viability; MTT; 72 h).
`c1ccc2[nH]c(-c3ccncc3)nc2c1` gave a pIC50 of 4.51 (human Rhabdomyosarcoma cell; cell growth or viability; MTT; 48 h).
For `O=C(/C=C(O)/C=C/c1cccnc1)/C=C/c1c[nH]c2ccccc12`, the pIC50 was 4.61 (CHO-K1; cell growth or viability; SRB; 72 h).
`Cc1ccc(C(=O)Nc2ccc(Oc3cc4cnn(C)c4cc3-c3cn[nH]c3)c(F)c2)c(=O)n1-c1ccc(F)cc1` has a pIC50 of 7.55 (MKN-45; cell growth or viability; ATP luminescence).
`Cc1ccc2nc(-c3c(F)cccc3Cl)[nH]c2c1` gave a pIC50 of 4.35 (human Rhabdomyosarcoma cell; cell growth or viability; MTT; 48 h).
With `COc1ccccc1/C=C/CNCC(O)COc1ccc(C2CCCCC2)cc1` (stereo not shown) the pIC50 was 4.53 (NCI-H1299; cell growth or viability; CCK-8; 72 h).
`COCCCN1C(/C=C/c2cccnc2)=CC(=O)CC1c1cccnc1` (stereo not shown) has a pIC50 of less than 4.12 (CHO-K1; cell growth or viability; MTT; 72 h).
`Cc1ccc2nc(-c3ccco3)[nH]c2c1` gave a pIC50 of less than 4.00 (human Rhabdomyosarcoma cell; cell growth or viability; MTT; 48 h).
